Assay results: ChEMBL document CHEMBL4152184, “NB 06: From a simple lysosomotropic aSMase inhibitor to tools for elucidating the role of lysosomes in signaling apoptosis and LPS-induced inflammation” (Eur J Med Chem, 2018)

Assays:
MONO-MAC-6 [1] = experiment: Downregulation of PTGS2 mRNA expression level in human MONO-MAC-6 cells at 5 uM incubated for 30 mins measured after 1 hr by oligonucleotide array hybridization assay relative to control; type: functional
Summary of the method: (§1)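 Total RNA was isolated, transcribed and labeled with DY-647 dye, then co-hybridized with DY-548-labeled cDNA from untreated cells on an inflammation oligonucleotide chip (780 gene probes). Differential expression >1.5 was taken as significant.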

MONO-MAC-6 [2] = experiment: Upregulation of TNFalpha mRNA expression level in LPS-stimulated human MONO-MAC-6 cells at 5 uM preincubated for 30 mins followed by LPS stimulation measured after 2 hrs by qRT-PCR method (reference value: 3.10); type: functional
MONO-MAC-6 [3] = experiment: Upregulation of TNFalpha mRNA expression level in LPS-stimulated human MONO-MAC-6 cells at 5 uM preincubated for 30 mins followed by LPS stimulation measured after 1 hr by qRT-PCR method (reference value: 1.08); type: functional
MONO-MAC-6 [4] = experiment: Downregulation of CCL4 mRNA expression level in human MONO-MAC-6 cells at 5 uM incubated for 30 mins measured after 6 hrs by oligonucleotide array hybridization assay relative to control; type: functional; summary of the method: as §1
[5] = molecular target: T1, Acid ceramidase (Homo sapiens) (UniProt Q13510); experiment: Inhibition of exogenous C6-ceramid-stimulated acid ceramidase in human PBMC assessed as ratio of C16-ceramide/lipid phosphate level at 10 uM preincubated for 30 mins followed by C6-ceramid stimulation measured after 4 hrs by HPLC method (reference value: 2.19); type: cell-based
T1 sequence (whole entry): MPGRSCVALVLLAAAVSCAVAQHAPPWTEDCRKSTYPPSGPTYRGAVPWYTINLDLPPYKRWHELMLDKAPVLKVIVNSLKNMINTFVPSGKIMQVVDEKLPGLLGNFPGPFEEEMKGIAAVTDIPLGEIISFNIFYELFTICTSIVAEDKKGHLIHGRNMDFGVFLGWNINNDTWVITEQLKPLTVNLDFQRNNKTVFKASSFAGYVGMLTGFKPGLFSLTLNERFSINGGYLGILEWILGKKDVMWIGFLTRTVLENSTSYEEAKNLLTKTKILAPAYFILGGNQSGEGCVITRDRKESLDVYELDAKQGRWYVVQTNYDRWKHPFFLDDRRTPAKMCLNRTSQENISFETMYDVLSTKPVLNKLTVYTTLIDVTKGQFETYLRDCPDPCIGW
Summary of the method: (§2)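 Human macrophages from primary culture were preincubated 30 min with 10 µM compound. They were then stimulated 4 h with mmLDL (54 µg/mL), TNFalpha (3 ng/mL) or exogenous C6-ceramide (10 µM), or left unstimulated. Individual ceramide species (C16 and C24:1) were quantified in the cell lipid extracts.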

MONO-MAC-6 [6] = experiment: Upregulation of CXCL2 mRNA expression level in LPS-stimulated human MONO-MAC-6 cells at 5 uM preincubated for 30 mins followed by LPS stimulation measured after 1 hr by qRT-PCR method (reference value: 1.29); type: functional
MONO-MAC-6 [7] = experiment: Upregulation of CCL4 mRNA expression level in LPS-stimulated human MONO-MAC-6 cells at 5 uM preincubated for 30 mins followed by LPS stimulation measured after 1 hr by oligonucleotide array hybridization assay (reference value: 1.14); type: functional
MONO-MAC-6 [8] = experiment: Upregulation of CXCL10 mRNA expression level in LPS-stimulated human MONO-MAC-6 cells at 5 uM preincubated for 30 mins followed by LPS stimulation measured after 1 hr by oligonucleotide array hybridization assay (reference value: 1.18); type: functional
MONO-MAC-6 [9] = experiment: Upregulation of CCL4 mRNA expression level in LPS-stimulated human MONO-MAC-6 cells at 5 uM preincubated for 30 mins followed by LPS stimulation measured after 2 hrs by oligonucleotide array hybridization assay (reference value: 5.78); type: functional
MONO-MAC-6 [10] = experiment: Upregulation of FCGR2B mRNA expression level in LPS-stimulated human MONO-MAC-6 cells preincubated for 30 mins followed by LPS stimulation measured after 4 hrs by qRT-PCR analysis relative to control; type: functional
MONO-MAC-6 [11] = experiment: Upregulation of CXCL3 mRNA expression level in human MONO-MAC-6 cells at 5 uM incubated for 30 mins measured after 1 hr by oligonucleotide array hybridization assay relative to control; type: functional
[12] = molecular target: T1, Acid ceramidase (Homo sapiens); experiment: Inhibition of acid ceramidase in human PBMC assessed as ratio of C16-ceramide/lipid phosphate level at 10 uM incubated for 30 mins measured after 4 hrs by HPLC method; type: cell-based; summary of the method: as §2
MONO-MAC-6 [13] = experiment: Upregulation of ICAM1 mRNA expression level in LPS-stimulated human MONO-MAC-6 cells at 5 uM preincubated for 30 mins followed by LPS stimulation measured after 4 hrs by oligonucleotide array hybridization assay (reference value: 2.88); type: functional
MONO-MAC-6 [14] = experiment: Downregulation of PTX3 mRNA expression level in LPS-stimulated human MONO-MAC-6 cells at 5 uM preincubated for 30 mins followed by LPS stimulation measured after 1 hr by oligonucleotide array hybridization assay (reference value: 1.10); type: functional; summary of the method: as §1
[15] = molecular target: T1, Acid ceramidase (Homo sapiens); experiment: Inhibition of TNFalpha-stimulated acid ceramidase in human PBMC assessed as ratio of C16-ceramide/lipid phosphate level at 10 uM preincubated for 30 mins followed by TNFalpha stimulation measured after 4 hrs by HPLC method (reference value: 0.49); type: cell-based; summary of the method: as §2
MONO-MAC-6 [16] = experiment: Downregulation of PTGS2 mRNA expression level in LPS-stimulated human MONO-MAC-6 cells at 5 uM preincubated for 30 mins followed by LPS stimulation measured after 6 hrs by oligonucleotide array hybridization assay (reference value: 3.58); type: functional; summary of the method: as §1
MONO-MAC-6 [17] = experiment: Upregulation of CXCL2 mRNA expression level in LPS-stimulated human MONO-MAC-6 cells at 5 uM preincubated for 30 mins followed by LPS stimulation measured after 2 hrs by oligonucleotide array hybridization assay (reference value: 4.20); type: functional
MONO-MAC-6 [18] = experiment: Downregulation of IL23A mRNA expression level in human MONO-MAC-6 cells at 5 uM incubated for 30 mins measured after 6 hrs by qRT-PCR method relative to control; type: functional
MONO-MAC-6 [19] = experiment: Upregulation of IFNA13 mRNA expression level in LPS-stimulated human MONO-MAC-6 cells preincubated for 30 mins followed by LPS stimulation measured after 1 hr by qRT-PCR analysis relative to control; type: functional
MONO-MAC-6 [20] = experiment: Upregulation of CXCL10 mRNA expression level in LPS-stimulated human MONO-MAC-6 cells at 5 uM preincubated for 30 mins followed by LPS stimulation measured after 4 hrs by oligonucleotide array hybridization assay (reference value: 3.07); type: functional
MONO-MAC-6 [21] = experiment: Downregulation of PTX3 mRNA expression level in human MONO-MAC-6 cells at 5 uM incubated for 30 mins measured after 6 hrs by oligonucleotide array hybridization assay relative to control; type: functional; summary of the method: as §1
MONO-MAC-6 [22] = experiment: Downregulation of CCL20 mRNA expression level in human MONO-MAC-6 cells at 5 uM incubated for 30 mins measured after 1 hr by oligonucleotide array hybridization assay relative to control; type: functional; summary of the method: as §1
MONO-MAC-6 [23] = experiment: Downregulation of CXCL3 mRNA expression level in human MONO-MAC-6 cells at 5 uM incubated for 30 mins measured after 6 hrs by oligonucleotide array hybridization assay relative to control; type: functional; summary of the method: as §1

Structure (SMILES): COc1ccc(CCN(C)CCCn2c3ccccc3c3ccccc32)cc1
- fold change (FC) (MONO-MAC-6 [1]): 1.1
- fold change (FC) (MONO-MAC-6 [2]): 1.34
- fold change (FC) (MONO-MAC-6 [3]): 1.23
- fold change (FC) (MONO-MAC-6 [4]): 7.41
- Ratio [5]: 0.47
- fold change (FC) (MONO-MAC-6 [6]): 1.08
- fold change (FC) (MONO-MAC-6 [7]): 1.24
- fold change (FC) (MONO-MAC-6 [8]): 1.69
- fold change (FC) (MONO-MAC-6 [9]): 3.09
- fold change (FC) (MONO-MAC-6 [10]): 2.93
- fold change (FC) (MONO-MAC-6 [11]): 1.46
- Ratio [12]: 0.38
- fold change (FC) (MONO-MAC-6 [13]): 1.31
- fold change (FC) (MONO-MAC-6 [14]): 1.02
- Ratio [15]: 0.16
- fold change (FC) (MONO-MAC-6 [16]): 1.06
- fold change (FC) (MONO-MAC-6 [17]): 3.88
- fold change (FC) (MONO-MAC-6 [18]): 1.72
- fold change (FC) (MONO-MAC-6 [19]): 41.95
- fold change (FC) (MONO-MAC-6 [20]): 1.01
- fold change (FC) (MONO-MAC-6 [21]): 3.91
- fold change (FC) (MONO-MAC-6 [22]): 1.09
- fold change (FC) (MONO-MAC-6 [23]): 4.67
